Measured values published in ChEMBL document CHEMBL3526041, “Absorption, metabolism and excretion of [(14)C]mirabegron (YM178), a potent and selective β(3)-adrenoceptor agonist, after oral administration to healthy male volunteers” (Drug Metab Dispos, 2012).
Values belong to the molecule of their own block, whether it stands above or below them.

Key:
Details in all cases: in vivo
[1] = Drug recovery in healthy human urine treated with [14C]mirabegron at 160 mg, po as single dose measured up to 48 hrs; format: ADME, organism-based; design: dosed compound name [14C]Mirabegron
Summary of the method: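 Urine was collected at 0–6, 6–12, 12–24 and 24–48 h after a single oral 160 mg [14C]mirabegron dose in four men, with dichlorvos added. Samples underwent solid-phase extraction and radio-HPLC (C18, 40°C), with eluate fractions counted by scintillation. Each peak, as a percentage of eluted radioactivity, was converted to % of dose without recovery correction; mean ± S.D.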

Plasma [2] = experiment: Drug recovery in healthy human plasma treated with [14C]mirabegron at 160 mg, po as single dose measured at 4 hrs; format: ADME, organism-based; design: dosed compound name [14C]Mirabegron
Summary of the method: (§1)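 Plasma taken at 2, 4, 8 and 12 h from the four subjects was pooled at each time point, with dichlorvos added. Pools underwent solid-phase extraction, then HPLC with fractions counted by low-level liquid scintillation. Each peak is expressed as % of the radioactivity injected onto HPLC.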

Plasma [3] = experiment: Drug recovery in healthy human plasma treated with [14C]mirabegron at 160 mg, po as single dose measured at 12 hrs; format: ADME, organism-based; design: dosed compound name [14C]Mirabegron; summary of the method: as §1
Plasma [4] = experiment: Drug recovery in healthy human plasma treated with [14C]mirabegron at 160 mg, po as single dose measured at 2 hrs; format: ADME, organism-based; design: dosed compound name [14C]Mirabegron; summary of the method: as §1
Plasma [5] = experiment: Drug recovery in healthy human plasma treated with [14C]mirabegron at 160 mg, po as single dose measured at 8 hrs; format: ADME, organism-based; design: dosed compound name [14C]Mirabegron; summary of the method: as §1
[6] = Terminal elimination phase half life as total radioactivity in healthy human urine at 160 mg, po as single dose; format: ADME, organism-based; design: dosed compound name [14C]Mirabegron
Summary of the method: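 Same single oral 160 mg [14C]mirabegron solution in four fasted healthy men. Urine was collected over 0–6, 6–12 and 12–24 h, then in 24-h intervals to 408 h. Radioactivity was measured by scintillation counting. Unchanged drug was measured by LC-MS/MS (2–1000 ng/ml). Half-life came from log-linear regression of the terminal phase, and renal clearance was also calculated.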

Homo sapiens [7] = experiment: Toxicity in healthy human assessed as changes in clinical lab values at 160 mg, po as single dose; format: organism-based; design: dosed compound name [14C]Mirabegron
Summary of the method: (§2)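 Safety in the four dosed men was followed throughout admission: 12-lead ECGs, vital signs, hematology, biochemistry, urinalysis, and physical examinations after a single oral 160 mg [14C]mirabegron solution.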

Homo sapiens [8] = experiment: Total drug recovery in healthy human at 160 mg, po as single dose measured up to 408 hrs; format: ADME, organism-based; design: dosed compound name [14C]Mirabegron
Summary of the method: (§3)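 One oral dose of 160 mg [14C]mirabegron (1.85 MBq) given as a solution to four healthy men. Urine and feces were collected to 408 h; feces were homogenized and combusted. Expired air was trapped in hyamine hydroxide at set times to 96 h. All samples were counted by liquid scintillation. Cumulative excretion is given as % of administered radioactivity, mean ± S.D., n=4.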

Plasma [9] = experiment: Terminal elimination phase half life as total radioactivity in healthy human plasma at 160 mg, po as single dose; format: ADME, organism-based; design: dosed compound name [14C]Mirabegron
Summary of the method: (§4)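 Four healthy men fasted overnight, then took one oral dose of 160 mg mirabegron containing 1.85 MBq [14C]mirabegron, dissolved in 20 mM sodium citrate pH 4.5. Blood was drawn into lithium heparin tubes from 0 to 168 h. Total radioactivity in whole blood and plasma was counted by liquid scintillation. Unchanged drug in plasma was measured by validated LC-MS/MS (1–500 ng/ml). Parameters were derived noncompartmentally; values are mean ± S.D., n=4.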

Blood [10] = experiment: Terminal elimination phase half life as total radioactivity in healthy human whole blood at 160 mg, po as single dose; format: ADME, organism-based; design: dosed compound name [14C]Mirabegron; summary of the method: as §4
Plasma [11] = experiment: Tmax as total radioactivity in healthy human plasma at 160 mg, po as single dose; format: ADME, organism-based; design: dosed compound name [14C]Mirabegron; summary of the method: as §4
Homo sapiens [12] = experiment: Toxicity in healthy human assessed as ECG parameter at 160 mg, po as single dose; format: organism-based; design: dosed compound name [14C]Mirabegron; summary of the method: as §2
[13] = Drug recovery in healthy human feces at 160 mg, po as single dose measured up to 96 hrs; format: ADME, organism-based; design: dosed compound name [14C]Mirabegron; summary of the method: as §3
Blood [14] = experiment: AUC (infinity) as total radioactivity in healthy human whole blood at 160 mg, po as single dose; format: ADME, organism-based; design: dose 160 mg, time infinity, route oral, dosed compound name [14C]Mirabegron; summary of the method: as §4
Blood [15] = experiment: Tmax as total radioactivity in healthy human whole blood at 160 mg, po as single dose; format: ADME, organism-based; design: dosed compound name [14C]Mirabegron; summary of the method: as §4
[16] = Drug recovery in healthy human plasma at 160 mg, po as single dose measured at 12 hrs
Homo sapiens [17] = experiment: Toxicity in healthy human assessed as vital signs at 160 mg, po as single dose; format: organism-based; design: dosed compound name [14C]Mirabegron; summary of the method: as §2
Homo sapiens [18] = experiment: Toxicity in healthy human assessed as changes in physical signs at 160 mg, po as single dose; format: organism-based; design: dosed compound name [14C]Mirabegron; summary of the method: as §2
[19] = Drug recovery in healthy human urine at 160 mg, po as single dose measured up to 96 hrs; format: ADME, organism-based; design: dosed compound name [14C]Mirabegron; summary of the method: as §3
Plasma [20] = experiment: Cmax as total radioactivity in healthy human plasma at 160 mg, po as single dose; format: ADME, organism-based; design: dose 160 mg, route oral, dosed compound name [14C]Mirabegron; summary of the method: as §4
[21] = Drug recovery in healthy human expired air at 160 mg, po as single dose measured up to 96 hrs; format: ADME, organism-based; design: dosed compound name [14C]Mirabegron; summary of the method: as §3
[22] = Drug recovery in healthy human urine at 160 mg, po as single dose measured up to 408 hrs; format: ADME, organism-based; design: dosed compound name [14C]Mirabegron; summary of the method: as §3
Plasma [23] = experiment: AUC (infinity) as total radioactivity in healthy human plasma at 160 mg, po as single dose; format: ADME, organism-based; design: dose 160 mg, route oral, time infinity, dosed compound name [14C]Mirabegron; summary of the method: as §4
[24] = Drug recovery in healthy human feces at 160 mg, po as single dose measured up to 408 hrs; format: ADME, organism-based; design: dosed compound name [14C]Mirabegron; summary of the method: as §3
Blood [25] = experiment: Cmax as total radioactivity in healthy human whole blood at 160 mg, po as single dose; format: ADME, organism-based; design: dose 160 mg, route oral, dosed compound name [14C]Mirabegron; summary of the method: as §4

Compound recovery [1]: 2%
Compound recovery (Plasma [2]): Below limit of detection
Compound recovery (Plasma [3]): Below limit of detection
Compound recovery (Plasma [4]): Below limit of detection
Compound recovery (Plasma [5]): Below limit of detection
SMILES: Nc1ccc(CCNCC(O)c2ccccc2)cc1O[C@@H]1O[C@H](C(=O)O)[C@@H](O)[C@H](O)[C@H]1O (stereo not given in full)

Compound recovery [1]: 2.9%
Compound recovery (Plasma [2]): 4.9%
Compound recovery (Plasma [3]): 13%
Compound recovery (Plasma [4]): 3.7%
Compound recovery (Plasma [5]): 9.4%
SMILES: CC(=O)Nc1ccc(CCNC[C@H](O)c2ccccc2)cc1.Cl

Compound recovery [1]: 0.6%
Compound recovery (Plasma [2]): Below limit of detection
Compound recovery (Plasma [3]): Below limit of detection
Compound recovery (Plasma [4]): Below limit of detection
Compound recovery (Plasma [5]): Below limit of detection
SMILES: CC(=O)Nc1ccc(CC(=O)O)cc1 [ACTARIT]

beta t1/2 [6]: 84.5 h
Radiolabel recovery (Homo sapiens [8]): 89.2%
beta t1/2 (Plasma [9]): 28.2 h
beta t1/2 (Blood [10]): 30.5 h
Tmax (Plasma [11]): 2.25 h
Radiolabel recovery [13]: 29.3%
AUC (Blood [14]): 13896 ng·h/mL
Tmax (Blood [15]): 2.13 h
Radiolabel recovery [16]: metabolite_not_detected
Radiolabel recovery [19]: 48.7%
Cmax (Plasma [20]): 879 ng/mL
Radiolabel recovery [21]: Below limit of detection
Radiolabel recovery [22]: 55%
AUC (Plasma [23]): 10443 ng·h/mL
Radiolabel recovery [24]: 34.2%
Cmax (Blood [25]): 777 ng/mL
SMILES: Nc1nc(CC(=O)N[14c]2[14cH][14cH][14c](CCNC[C@H](O)c3ccccc3)[14cH][14cH]2)cs1
Activity (Homo sapiens [7]): Non-toxic
Activity (Homo sapiens [12]): Non-toxic
Activity (Homo sapiens [17]): Non-toxic
Activity (Homo sapiens [18]): Non-toxic
